Measured values taken from PubChem BioAssay.
Activity calls are given as the source filed them.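 The calls were made as follows, unless noted: active = viability loss from added drug above about 55%, and viability with drug at most 40%, in both replicates (limit read from the data, passing the limit was not always enough); inconclusive = both conditions met in only one replicate; inactive = neither replicate meets both conditions.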

Legend:
[1] = reducers of endogenous Her2 protein level, primary screen, SKBR3 breast tumor cells, AlphaScreen, ATP viability (AID 461;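 active = Her2 level under about 52% in both replicate screens, with viability over 70% of control, limit read from the data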;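 as to Her2 level: lower value means less Her2 protein in the cells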;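 as to viability: percent of carrier control wells set as 100% viability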); settings: 18-24 h, measured here: SKBR3 viability, ATP luminescence, at 10 µM
[2] = biological target: Receptor tyrosine-protein kinase erbB-2 (Homo sapiens) (UniProt P04626); assay: as above; settings: 18-24 h, at 10 µM, stronger effect = lower value
Receptor tyrosine-protein kinase erbB-2 (Homo sapiens), sequence (P04626 whole entry, looked up): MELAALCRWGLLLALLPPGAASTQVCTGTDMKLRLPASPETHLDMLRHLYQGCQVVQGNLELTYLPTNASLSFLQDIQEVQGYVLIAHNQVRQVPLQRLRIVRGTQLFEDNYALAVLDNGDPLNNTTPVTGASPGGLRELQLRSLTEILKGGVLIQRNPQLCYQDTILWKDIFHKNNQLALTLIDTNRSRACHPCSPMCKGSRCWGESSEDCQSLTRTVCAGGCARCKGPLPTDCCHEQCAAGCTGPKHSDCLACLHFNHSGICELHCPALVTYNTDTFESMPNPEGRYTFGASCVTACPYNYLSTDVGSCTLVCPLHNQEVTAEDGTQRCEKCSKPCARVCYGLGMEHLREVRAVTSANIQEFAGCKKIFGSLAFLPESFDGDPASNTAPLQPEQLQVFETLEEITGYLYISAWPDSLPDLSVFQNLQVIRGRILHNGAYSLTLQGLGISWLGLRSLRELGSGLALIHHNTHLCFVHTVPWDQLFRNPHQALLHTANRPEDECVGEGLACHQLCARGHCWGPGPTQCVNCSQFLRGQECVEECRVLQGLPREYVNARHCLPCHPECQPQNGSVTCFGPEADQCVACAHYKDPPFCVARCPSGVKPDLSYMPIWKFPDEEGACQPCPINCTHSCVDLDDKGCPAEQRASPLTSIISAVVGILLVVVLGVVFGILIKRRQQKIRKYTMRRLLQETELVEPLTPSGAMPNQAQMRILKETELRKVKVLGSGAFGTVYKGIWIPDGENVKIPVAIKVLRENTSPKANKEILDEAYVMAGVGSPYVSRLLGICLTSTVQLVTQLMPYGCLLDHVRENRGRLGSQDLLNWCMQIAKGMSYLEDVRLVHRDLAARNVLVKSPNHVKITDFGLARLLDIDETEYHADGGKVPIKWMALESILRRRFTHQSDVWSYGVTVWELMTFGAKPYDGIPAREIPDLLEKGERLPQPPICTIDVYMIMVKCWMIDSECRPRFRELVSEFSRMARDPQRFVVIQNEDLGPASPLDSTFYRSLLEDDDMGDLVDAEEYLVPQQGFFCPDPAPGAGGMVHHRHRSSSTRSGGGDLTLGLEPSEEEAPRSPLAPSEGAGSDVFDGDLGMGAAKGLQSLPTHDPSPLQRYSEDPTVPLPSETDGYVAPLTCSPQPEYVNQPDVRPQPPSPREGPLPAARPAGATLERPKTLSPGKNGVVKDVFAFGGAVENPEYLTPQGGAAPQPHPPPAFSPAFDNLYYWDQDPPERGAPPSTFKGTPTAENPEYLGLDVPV

[3] = SK-BR-3 cell growth inhibitors, pilot screen, 24 h, human (AID 572;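 active = viability at or below 10% of carrier control in both of two separate runs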;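 also: compound exposure lasted between 18 and 24 h rather than exactly 24 h; 100% = carrier-treated control wells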); settings: SK-BR-3 viability, CellTiter-Glo luminescence, at 10 µM, stronger effect = lower value
[4] = HUVEC growth inhibition – cell-based, human, primary screen (AID 575;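 active = viability at or below 30% in both replicate assays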;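 also: 100% = median of untreated cell wells with 0.1% DMSO on each plate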); settings: HUVEC proliferation, CellTiter-Glo luminescence, 72 h; at 10 µM; stronger effect = lower value
Summary of the method: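 Test system: primary human umbilical vein endothelial cells; medium: endothelial basal medium with 2% FBS plus growth supplements; dosing: 10 µM compound only; times: 72 h treatment at 37 °C; signal: CTG luminescence; read-out: % viability relative to median vehicle-well signal on each plate; control set: vehicle and MePR control wells; plate: 384-well, collagen-coated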

[5] = growth inhibitors of H69AR lung tumor, primary screen, human, duplicate replicates (AID 580;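 active = viability at or under a set limit in both replicates, limit being median viability minus 3 SD, cut at about 48% in these data, passing the limit was not always enough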;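 also: 100% = mean luminescence of untreated wells and 0% = no signal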); settings: H69AR lung tumor cells viability, ATP luminescence, 72 h; at 10 µM; stronger effect = lower value
[6] = reversal of MRP1-mediated doxorubicin resistance, pilot screen, H69AR cells, doxorubicin co-treatment (AID 601); settings: CellTiter-Glo, 72 h, at 10 µM; for differential viability (reversal): stronger effect = higher value
[7] = 384-well plate pilot, post-Golgi transport modulator project, inhibition of yeast transport mutant growth (AID 636; in the data active = inhibition above about 31%); settings: absorbance 615 nm, about 18 h, stronger effect = higher value
[8] = growth suppression of yeast trafficking mutant, preliminary HTS, modulators of trafficking downstream of Golgi apparatus project, 1536-format plate, OD 615 nm (AID 637; in the data active = inhibition above about 30%); settings: yeast transport mutant growth, absorbance 615 nm, 18 h; stronger effect = higher value
[9] = H69AR cells + 2 uM doxorubicin, measured here: viability with 2 uM doxorubicin, stronger effect = lower value
[10] = H69AR cells, compound alone cytotoxicity

Row | SMILES | viability [1] | Her2 level [2] | viability [3] | viability [4] | viability [5] | differential viability (reversal) ([6]; H69AR cells + 2 uM doxorubicin) | viability [6, 9] | viability [6, 10] | inhibition [7] | inhibition [8]
1 | CCc1nc2sc3c(c2c(=O)o1)CCCC3 | 102% | 81% (inactive) | 102% (inactive) | 82.1% (inactive) | 96.3% (inactive) | -0.255% (inactive) | 96.6% | 96.3% | -7.5% (inactive) | -9.84% (inactive)
2 | Cc1cc(C)c(OCC(=O)Nc2ccc3c(c2)OCO3)cc1C | 106% | 116% (inactive) | 106% (inactive) | 92% (inactive) | 84.5% (inactive) | -3.51% (inactive) | 88% | 84.5% | -4% (inactive) | -11.4% (inactive)
3 | COc1ccc(/C=N/n2c(=O)[nH]c3c([nH]c4ccc(C)cc43)c2=O)cc1CN1CCOCC1 | 112% | 100% (inactive) | 112% (inactive) | 95.6% (inactive) | 84.6% (inactive) | 0.925% (inactive) | 83.7% | 84.6% | -1.71% (inactive) | 12% (inactive)
4 | CCOC(=O)C1CCN(C(=O)C2(NC(=O)Nc3ccccc3Cl)CCCCC2)CC1 | 133% | 98% (inactive) | 133% (inactive) | 105% (inactive) | 87.9% (inactive) | 7.69% (inactive) | 80.2% | 87.9% | -1.95% (inactive) | -1.11% (inactive)
5 | CCOC(=O)c1ccc(NC(=O)CCNc2c(N3CCCC3)c(=O)c2=O)cc1 | 104% | 96.5% (inactive) | 104% (inactive) | 91.6% (inactive) | 98.3% (inactive) | 0.27% (inactive) | 98% | 98.3% | -2.5% (inactive) | 0.18% (inactive)
6 | CN(C)C(=O)CSc1nnc([C@H](Cc2c[nH]c3ccccc23)NC(=O)OC(C)(C)C)o1 | 104% | 96.5% (inactive) | 104% (inactive) | 94.9% (inactive) | 94.6% (inactive) | 0.01% (inactive) | 94.6% | 94.6% | -3.68% (inactive) | 5.57% (inactive)
7 | CCN(CC)CCN1C(=O)Cn2c(C)c(C)c3cccc1c32 | 108% | 92.5% (inactive) | 108% (inactive) | 95.7% (inactive) | 84.6% (inactive) | -1.94% (inactive) | 86.5% | 84.6% | -7.47% (inactive) | -1.75% (inactive)
8 | CC(C)(C)OC(=O)NC(CCNC=C1C(=O)OC(C)(C)OC1=O)C(=O)O (stereo not given) | 105% | 92.5% (inactive) | 105% (inactive) | 104% (inactive) | 101% (inactive) | 11.6% (inactive) | 89.2% | 101% | -7.03% (inactive) | -3.5% (inactive)
9 | Cc1cc(N2C(=O)C3C4C=CC(C4)C3C2=O)ccc1Br (stereo not given) | 107% | 99.5% (inactive) | 107% (inactive) | 87.8% (inactive) | 101% (inactive) | 11.6% (inactive) | 89.3% | 101% | -6.58% (inactive) | -5.4% (inactive)
10 | CC(=O)c1ccc(Oc2cc(C)nc(-n3nc(C)cc3C)n2)cc1 | 107% | 96% (inactive) | 107% (inactive) | 51.7% (inactive) | 29.4% (active) | -36.8% (inactive) | 66.2% | 29.4% | -5.87% (inactive) | -2.1% (inactive)
11 | O=C1c2ccccc2C(=O)N1Cc1nc2ccccc2c(=O)n1CCN1CCOCC1 | 97.5% | 81.5% (inactive) | 97.5% (inactive) | 111% (inactive) | 88.8% (inactive) | -3.33% (inactive) | 92.2% | 88.8% | -1.18% (inactive) | -4% (inactive)
12 | CN(C)/C=C1\N=C(c2ccc3c(c2)OCO3)OC1=O | 91% | 94.5% (inactive) | 91% (inactive) | 94.4% (inactive) | 98.1% (inactive) | 21.1% (inactive) | 76.9% | 98.1% | -1.56% (inactive) | -4.5% (inactive)
13 | CCOc1ccc2ccccc2c1/C=N/n1cncn1 | 99.5% | 101% (inactive) | 99.5% (inactive) | 87% (inactive) | 92.3% (inactive) | -11.2% (inactive) | 103% | 92.3% | -5.53% (inactive) | 1.64% (inactive)
14 | O=C(c1ccc2c(c1)OCO2)N1CCCN(C(=O)c2ccc3c(c2)OCO3)CC1 | 89.5% | 91% (inactive) | 89.5% (inactive) | 110% (inactive) | 97.9% (inactive) | 10.7% (inactive) | 87.2% | 97.9% | -1.95% (inactive) | -1.97% (inactive)
15 | O=C(CSc1ncnc2c1cnn2Cc1ccccc1)Nc1ccc2c(c1)OCCO2 | 109% | 98.5% (inactive) | 109% (inactive) | 74.9% (inactive) | 56.1% (inactive) | -5.15% (inactive) | 61.3% | 56.1% | -4.68% (inactive) | -6.23% (inactive)
16 | Cc1cccc(OCC(=O)N2CCC(N3CCCCCC3)CC2)c1 | 95.5% | 126% (inactive) | 95.5% (inactive) | 97.1% (inactive) | 106% (inactive) | 7.21% (inactive) | 98.8% | 106% | -1.45% (inactive) | -6.07% (inactive)
